# Source: ChEMBL document CHEMBL2434866, “Synthesis, antibacterial and antioxidant activities of new 1-alkyl-4-(1-alkyl-4-oxo-1,4-dihydroquinolin-2-yl)pyridinium bromides” (2013)
# Calls of active or inactive are those of the source. The rule behind the calls is not given here.
# Columns and labels:
# Bacillus spizizenii [1] = assay: Antibacterial activity against Bacillus subtilis ATCC 6633 assessed as growth inhibition after 18 to 24 hrs by microdilution assay; format: functional
# Method in brief: (§1)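 Broth microdilution MIC in LB medium at pH 7.2. Compounds came from DMSO stocks and were serially diluted from 1000 to 7.8 (final). Inoculum was mid-log cells diluted to OD600 0.004 (about 5 × 10^5 CFU/mL). Plates were incubated at 37 °C for 18–24 h. MIC was the last dilution without visible turbidity. Controls were DMSO solvent, medium ± antibiotic, and ampicillin.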
# Staphylococcus aureus [2] = assay: Antibacterial activity against Staphylococcus aureus ATCC 25923 assessed as growth inhibition after 18 to 24 hrs by microdilution assay; format: functional; method in brief: as §1
# Enterococcus faecalis [3] = assay: Antibacterial activity against Enterococcus faecalis ATCC 29212 assessed as growth inhibition after 18 to 24 hrs by microdilution assay; format: functional; method in brief: as §1
# Klebsiella pneumoniae [4] = assay: Antibacterial activity against Klebsiella pneumoniae ATCC 13883 assessed as growth inhibition after 18 to 24 hrs by microdilution assay; format: functional; method in brief: as §1
# [5] = system: Radical scavenging activity; assay: Antioxidant activity assessed as DPPH radical scavenging activity after 50 mins; format: functional
# Method in brief: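 DPPH• in methanol was mixed 1:1 with sample at five final concentrations (6.25–100.00), vortexed, and kept 50 min at room temperature. Absorbance was read at 517 nm and plotted against concentration, with reagent-blank and solvent controls. SC50 was read from the graph as the concentration halving the initial DPPH•.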
# Proteus vulgaris [6] = assay: Antibacterial activity against Proteus vulgaris ATCC 13315 assessed as growth inhibition after 18 to 24 hrs by microdilution assay; format: functional; method in brief: as §1
# Pseudomonas aeruginosa [7] = assay: Antibacterial activity against Pseudomonas aeruginosa ATCC 27853 assessed as growth inhibition after 18 to 24 hrs by microdilution assay; format: functional; method in brief: as §1
# [8] = Antioxidant activity assessed as trolox equivalent of ferric ion reducing activity using fe2+-TPTZ at 1 mg/ml after 20 mins by FRAP assay; format: functional
# Method in brief: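 Sample at 1 mg/mL was mixed with reagent, kept 20 min at room temperature, and read at 595 nm against a water blank. Triplicates were corrected for reagent and sample blanks. TEAC came from a five-point Trolox calibration curve.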
# Proteus vulgaris [9] = assay: Antibacterial activity against Proteus vulgaris ATCC 13315 assessed as growth inhibition at 100 ug/mL after 18 to 24 hrs by microdilution assay; format: functional, organism-based
# Bacillus spizizenii [10] = assay: Antibacterial activity against Bacillus subtilis ATCC 6633 assessed as growth inhibition at 100 ug/mL after 18 to 24 hrs by microdilution assay; format: functional
# Pseudomonas aeruginosa [11] = assay: Antibacterial activity against Pseudomonas aeruginosa ATCC 27853 assessed as growth inhibition at 100 ug/mL after 18 to 24 hrs by microdilution assay; format: functional, organism-based
# Klebsiella pneumoniae [12] = assay: Antibacterial activity against Klebsiella pneumoniae ATCC 13883 assessed as growth inhibition at 100 ug/mL after 18 to 24 hrs by microdilution assay; format: functional, organism-based
# Enterococcus faecalis [13] = assay: Antibacterial activity against Enterococcus faecalis ATCC 29212 assessed as growth inhibition at 100 ug/mL after 18 to 24 hrs by microdilution assay; format: functional, organism-based
# Staphylococcus aureus [14] = assay: Antibacterial activity against Staphylococcus aureus ATCC 25923 assessed as growth inhibition at 100 ug/mL after 18 to 24 hrs by microdilution assay; format: functional, organism-based
Structure (SMILES),MIC (Bacillus spizizenii [1]) [mg/L],MIC (Staphylococcus aureus [2]) [mg/L],MIC (Enterococcus faecalis [3]) [mg/L],MIC (Klebsiella pneumoniae [4]) [mg/L],SC50 [5] [µg/mL],MIC (Proteus vulgaris [6]) [mg/L],MIC (Pseudomonas aeruginosa [7]) [mg/L],Activity [8] [equiv],growth inhibition (GI) (Proteus vulgaris [9]),growth inhibition (GI) (Bacillus spizizenii [10]),growth inhibition (GI) (Pseudomonas aeruginosa [11]),growth inhibition (GI) (Klebsiella pneumoniae [12]),growth inhibition (GI) (Enterococcus faecalis [13]),growth inhibition (GI) (Staphylococcus aureus [14])
CCCCCCCCCCCCn1c(-c2cc[n+](CCCCCCCCCCCC)cc2)cc(=O)c2ccccc21.[Br-],250,125,125,125,82,125,125,39,–,–,–,–,–,–
CCCCCCCCCCCCCCCn1c(-c2cc[n+](CCCCCCCCCCCCCCC)cc2)cc(=O)c2ccccc21.[Br-],500,500,250,250,133,500,500,66,–,–,–,–,–,–
CCCCCCCn1c(-c2cc[n+](CCCCCCC)cc2)cc(=O)c2ccccc21.[Br-],62.5,31.2,62.5,62.5,56,125,62.5,59,–,–,–,–,–,–
CCCCCCn1c(-c2cc[n+](CCCCCC)cc2)cc(=O)c2ccccc21.[Br-],31.2,7.8,31.2,15.6,56,62.5,7.8,141,–,–,–,–,–,–
CCCCCCCCCCCCCn1c(-c2cc[n+](CCCCCCCCCCCCC)cc2)cc(=O)c2ccccc21.[Br-],250,250,250,250,45,250,250,53,–,–,–,–,–,–
O=c1cc(-c2ccncc2)[nH]c2ccccc12,–,–,–,–,133,–,–,46,–,–,–,–,–,–
CCCCCCCCCCn1c(-c2cc[n+](CCCCCCCCCC)cc2)cc(=O)c2ccccc21.[Br-],62.5,62.5,125,62.5,78,62.5,31.2,40,–,–,–,–,–,–
Nc1ccccc1C(=O)/C=C/c1ccncc1,–,–,–,–,130,–,–,43,–,–,–,–,–,–
CCCCCCCCCCCn1c(-c2cc[n+](CCCCCCCCCCC)cc2)cc(=O)c2ccccc21.[Br-],125,62.5,125,125,72,31.2,62.5,44,–,–,–,–,–,–
CCCCCCCCCn1c(-c2cc[n+](CCCCCCCCC)cc2)cc(=O)c2ccccc21.[Br-],62.5,31.2,62.5,31.2,55,31.2,62.5,59,–,–,–,–,–,–
CCCCCCCCCCCCCCn1c(-c2cc[n+](CCCCCCCCCCCCCC)cc2)cc(=O)c2ccccc21.[Br-],500,500,250,500,72,500,500,14,–,–,–,–,–,–
CC1(C)S[C@@H]2[C@H](NC(=O)[C@H](N)c3ccccc3)C(=O)N2[C@H]1C(=O)O,–,–,–,–,–,–,–,–,Active,Active,Active,Active,Active,Active
CCCCCCCCn1c(-c2cc[n+](CCCCCCCC)cc2)cc(=O)c2ccccc21.[Br-],31.2,15.6,62.5,31.2,85,31.2,31.2,59,–,–,–,–,–,–
CCCCCn1c(-c2cc[n+](CCCCC)cc2)cc(=O)c2ccccc21.[Br-],62.5,15.6,62.5,31.2,112,62.5,15.6,94,–,–,–,–,–,–
